# According to ChEMBL document CHEMBL5143736, “Discovery and Optimization of a Synthetic Class of Nectin-4-Targeted CD137 Agonists for Immuno-oncology” (J Med Chem, 2022):
# Activity calls are given as the source filed them. The calls are words filed in the database; no cut-off is given here.
# Assays:
# PBMC [1] = assay: […] activity in human PBMC stimulated with anti-CD3-mediated CD137 expression in cocultured with […] cell line assessed as increase in secretion of IFN gamma incubated for 48 hrs by Luminex assay; format: functional, cell-based; settings: DDE = dose-dependent effect
# Procedure, shortened: (§1)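 Healthy-donor PBMCs were thawed into R10 medium and cocultured with HT1376 cells at 10:1 effector:target (1×10^5 PBMC:1×10^4 tumor cells per well). Soluble anti-CD3 OKT3 (100 ng/mL) was added on day 0, then compound, 37 °C, 5% CO2. Supernatant IFNγ and IL-2 taken at 24 and 48 h, measured by Luminex. Four-parameter fit, n = 3, repeated in multiple donors.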
# [2] = molecular target: T1, Tumor necrosis factor receptor superfamily member 9 (Homo sapiens, UniProt Q07011); assay: Binding affinity to human recombinant CD137 by surface plasmon resonance analysis
# Procedure, shortened: (§2)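 Biacore T200 SPR, human CD137, 25 °C. Peptide series in PBS/0.05% Tween 20 with 0.5% DMSO: top 500 nM (threefold) or 10 μM (twofold), 6 further dilutions. Flow 90 μL/min, 60 s association, 100–600 s dissociation, glycine pH 2 regeneration. DMSO-corrected and double-referenced; kinetic fit gives ka, kd, KD.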
# [3] = molecular target: T1, Tumor necrosis factor receptor superfamily member 9; assay: Agonist activity at recombinant human CD137 expressed in Jurkat T cells co-expressing response element driven luciferase reporter gene co-cultured with Nectin-4 expressing mouse MC38 cells assessed as luminescence measured after 6 hrs by luciferase reporter gene based co-culture assay; format: cell-based; settings: filed as agonist, DDE = dose-dependent effect
# Procedure, shortened: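 Jurkat cells carrying human CD137 and a CD137 response-element luciferase reporter, cocultured for 6 h at 37 °C, 5% CO2 with 10,000 MC38 cells engineered to express mouse Nectin-4 (parental MC38 as negative line). Bio-Glo luminescence read-out, as fold induction over no-test-article wells. Mean of n = 2.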
# Nectin-4 = molecular target: T2, Nectin-4 (Homo sapiens, UniProt Q96NY8); assay: Binding affinity to human Nectin-4 assessed as dissociation constant using 1:1 Nectin-4/CD137 by surface plasmon resonance analysis
# T2 sequence (Q96NY8 whole entry): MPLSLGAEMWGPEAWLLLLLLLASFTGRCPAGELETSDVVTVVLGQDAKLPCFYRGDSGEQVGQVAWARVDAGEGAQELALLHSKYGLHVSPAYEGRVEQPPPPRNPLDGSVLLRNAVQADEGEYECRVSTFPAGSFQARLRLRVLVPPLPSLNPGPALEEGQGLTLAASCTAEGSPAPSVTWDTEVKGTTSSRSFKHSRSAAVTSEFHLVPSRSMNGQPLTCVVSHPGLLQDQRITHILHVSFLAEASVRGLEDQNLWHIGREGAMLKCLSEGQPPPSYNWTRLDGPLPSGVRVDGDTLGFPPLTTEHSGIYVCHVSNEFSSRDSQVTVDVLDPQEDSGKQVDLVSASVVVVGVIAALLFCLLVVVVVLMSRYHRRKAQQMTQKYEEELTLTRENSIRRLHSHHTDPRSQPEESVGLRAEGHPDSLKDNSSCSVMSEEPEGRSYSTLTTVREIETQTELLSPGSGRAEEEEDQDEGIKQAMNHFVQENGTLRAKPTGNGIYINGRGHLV
# Procedure, shortened: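 SPR kinetics against human Nectin-4 (residues 32–349, baculovirus/Sf21-expressed, FLAG-tagged), 25 °C. Top 100 nM with 6 further twofold dilutions, 50 μL/min, 60 s association, 400–1200 s dissociation, DMSO-corrected. At least four concentrations used to obtain kon, koff and KD.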
# [4] = molecular target: T1, Tumor necrosis factor receptor superfamily member 9; assay: Agonist activity at human CD137 expressed in human NCI-H292 cells measured after 6 hrs by […] microplate reader assay; format: cell-based; settings: filed as agonist
# [5] = molecular target: T1, Tumor necrosis factor receptor superfamily member 9; assay: Agonist activity at human CD137 expressed in human HT-1376 cells measured after 6 hrs by […] microplate reader assay; format: cell-based; settings: filed as agonist
# PBMC [6] = assay: […] activity in human PBMC stimulated with anti-CD3-mediated CD137 expression in cocultured with […] cell line assessed as increase in secretion of IL2 incubated for 48 hrs by Luminex assay; format: functional, cell-based; settings: DDE = dose-dependent effect; procedure, shortened: as §1
# [7] = molecular target: T1, Tumor necrosis factor receptor superfamily member 9; assay: Binding affinity to human CD137 assessed as dissociation constant by surface plasmon resonance analysis; procedure, shortened: as §2
# [8] = molecular target: T1, Tumor necrosis factor receptor superfamily member 9; assay: Agonist activity at human CD137 expressed in Jurkat T cells co-expressing response element driven luciferase reporter gene assessed as fold change in EC50 at 1:1 Nectin-4/CD137 ratio measured after 6 hrs by HT1376/CD137 reporter co-culture assay; format: cell-based; settings: filed as agonist
# [9] = Volume of distribution at steady state in Cynomolgus monkey at 1 mg/kg, iv administered for 30 min by LC-MS/MS analysis; format: ADME, organism-based, Macaca fascicularis; settings: plasma, read-out: Vdss
# Procedure, shortened: (§3)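 Male naïve cynomolgus monkeys received 1 mg/kg as a 30 min IV infusion in 25 mM histidine HCl, 10% sucrose, pH 7 (n = 2 animals/compound). Serial K2-EDTA plasma was protein-precipitated with internal standard and analysed by LC–MS/MS (Orbitrap, positive ion). Noncompartmental analysis gave clearance, Vdss and terminal half-life.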
# CT26 [10] = assay: Antitumor activity against mouse CT26 cells expressed in CD137 transfected in BALB/c mouse at 1mg/kg, qd
# [11] = molecular target: T1, Tumor necrosis factor receptor superfamily member 9; assay: Agonist activity at human CD137 expressed in Jurkat T cells co-expressing response element driven luciferase reporter gene assessed as fold change in Emax at 1:1 Nectin-4/CD137 ratio measured after 6 hrs by HT1376/CD137 reporter co-culture assay; format: cell-based; settings: filed as agonist
# [12] = molecular target: T1, Tumor necrosis factor receptor superfamily member 9; assay: Induction of recombinant human CD137 assessed as increase in fold change in EC50 incubated for 6 hrs by luminescence based microplate reader assay; settings: filed as agonist
# [13] = Half life in Sprague-Dawley rat at 2 mg/kg, iv by LC/MS/MS analysis; settings: in vivo
# [14] = Half life in Cynomolgus monkey at 1 mg/kg, iv administered for 30 min by LC-MS/MS analysis; format: ADME, organism-based, Macaca fascicularis; settings: plasma; procedure, shortened: as §3
# [15] = molecular target: T1, Tumor necrosis factor receptor superfamily member 9; assay: Induction of recombinant human CD137 assessed as increase in fold change in Emax incubated for 6 hrs by luminescence based microplate reader assay; settings: filed as agonist
# CT26 [16] = assay: Antitumor activity against mouse CT26 cells expressed in CD137 transfected in BALB/c mouse at 5 mg/kg, ip
# [17] = Thermodynamic solubility of the compound in phosphate buffer at pH 7.4; format: physicochemical; settings: read-out: Therm_solubility
# Procedure, shortened: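 Thermodynamic solubility measured in 50 mM phosphate buffer, pH 7.4.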
# [18] = Plasma clearance in Cynomolgus monkey at 1 mg/kg, iv administered for 30 min by LC-MS/MS analysis; format: ADME, organism-based, Macaca fascicularis; procedure, shortened: as §3
# [19] = molecular target: T1, Tumor necrosis factor receptor superfamily member 9; assay: Binding affinity to human CD137 assessed as dissociation constant using 1:1 Nectin-4/CD137 by surface plasmon resonance analysis; settings: filed as agonist
# Procedure, shortened: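 Biacore T200 SPR against human CD137 protein at 25 °C. Peptide series in PBS/0.05% Tween 20 with 0.5% final DMSO; top concentration 500 nM (6 further threefold dilutions) or 10 μM (6 further twofold dilutions). 60 s association, 100–600 s dissociation, 10 mM glycine pH 2 regeneration. Data DMSO-corrected and double-referenced; kinetic fit gives ka, kd and KD.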
# T1 sequence (Q07011 whole entry): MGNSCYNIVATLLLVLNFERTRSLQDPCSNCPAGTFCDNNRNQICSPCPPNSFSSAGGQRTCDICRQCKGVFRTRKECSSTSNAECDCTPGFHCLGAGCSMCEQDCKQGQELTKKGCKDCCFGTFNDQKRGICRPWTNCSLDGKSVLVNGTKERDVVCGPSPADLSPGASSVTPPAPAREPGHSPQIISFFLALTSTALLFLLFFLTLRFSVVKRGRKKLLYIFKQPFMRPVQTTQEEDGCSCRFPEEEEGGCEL
structure (smiles),measurement,setting,value
CCCC[C@@H]1NC(=O)[C@H](Cc2ccc(O)cc2)NC(=O)[C@@H]2CCCN2C(=O)[C@H](CC(=O)O)NC(=O)[C@H](C)NC(=O)[C@H](Cc2ccccc2)NC(=O)[C@@H]2CSCCC(=O)N3CN(CN(C3)C(=O)CCSC[C@@H](C(=O)N[C@@H](CNC(=O)CCOCCOCCOCCOCCOCCOCCOCCOCCOCCOCCOCCOCCn3cc(CCC(=O)NCCC(=O)N(C)CC(=O)N(C)CC(=O)N(C)CC(=O)N(C)CC(=O)N(C)CC(=O)N(C)CC(=O)N(C)CC(=O)N(C)CC(=O)N(C)CC(=O)N(C)CC(=O)N[C@H]4CSCCC(=O)N5CN6CN(C5)C(=O)CCSC[C@H](NC(=O)[C@@H](CC(=O)O)NC(=O)[C@H](Cc5cccc7ccccc57)NC(=O)[C@@H]5CCCN5C4=O)C(=O)N[C@@H](CCSC)C(=O)N[C@@H](CCCCNC(=N)N)C(=O)N[C@@H](CC(=O)O)C(=O)N[C@@H](Cc4c[nH]c5ccccc45)C(=O)N[C@@H](CO)C(=O)N[C@@H]([C@@H](C)O)C(=O)N4CCC[C@H]4C(=O)N4C[C@H](O)C[C@H]4C(=O)N[C@@H](Cc4c[nH]c5ccccc45)C(=O)N[C@H](C(N)=O)CSCCC6=O)nn3)C(N)=O)NC1=O)C(=O)CCSC[C@H](NC(=O)[C@H](C)NC(C)=O)C(=O)NC([C@@H](C)CC)C(=O)N[C@@H](CCC(=O)O)C(=O)N[C@@H](CCC(=O)O)C(=O)NCC(=O)N[C@@H](CCC(N)=O)C(=O)N[C@@H](Cc1ccc(O)cc1)C(=O)N2 (some centres not stated),Activity,PBMC [1],Dde
same,Kd,[2],108 nM
same,Activity,[3],Dde
same,Kd,Nectin-4,2.8 nM
same,Activity,[4],Active
same,Activity,[5],Active
same,Activity,PBMC [6],Dde
CCCC[C@@H]1NC(=O)[C@H](Cc2ccc(O)cc2)NC(=O)[C@@H]2CCCN2C(=O)[C@H](CC(N)=O)NC(=O)[C@H](C)NC(=O)[C@H](Cc2ccccc2)NC(=O)[C@@H]2CSCCC(=O)N3CN(CN(C3)C(=O)CCSC[C@H](NC(C)=O)C(=O)N[C@@H](CC(C)(C)C)C(=O)N3CCC[C@H]3C(=O)N[C@@H](CCC(=O)O)C(=O)N[C@H](CCCCNC(=O)CCc3cn(CCOCCOCCOCCOCCOCCC(=O)N[C@H]4CSCCC(=O)N5CN6CN(C5)C(=O)CCSC[C@H](NC(=O)[C@@H](CC(=O)O)NC(=O)[C@H](Cc5cccc7ccccc57)NC(=O)[C@@H]5CCCN5C4=O)C(=O)N[C@@H](CCSC)C(=O)N[C@@H](CCCCNC(=N)N)C(=O)N[C@@H](CC(=O)O)C(=O)N[C@@H](Cc4c[nH]c5ccccc45)C(=O)N[C@@H](CO)C(=O)N[C@@H]([C@@H](C)O)C(=O)N4CCC[C@H]4C(=O)N4C[C@H](O)C[C@H]4C(=O)N[C@@H](Cc4c[nH]c5ccccc45)C(=O)N[C@H](C(N)=O)CSCCC6=O)nn3)C(=O)N3CCC[C@H]3C(=O)N[C@@H](Cc3ccc(O)cc3)C(=O)N2)C(=O)CCSC[C@@H](C(N)=O)NC1=O,Kd,[7],878 nM
CCCC[C@@H]1NC(=O)[C@H](Cc2ccc(O)cc2)NC(=O)[C@@H]2CCCN2C(=O)[C@H](CC(=O)O)NC(=O)[C@H](C)NC(=O)[C@H](Cc2ccccc2)NC(=O)[C@@H]2CSCCC(=O)N3CN(CN(C3)C(=O)CCSC[C@@H](C(=O)N[C@@H](C)C(N)=O)NC1=O)C(=O)CCSC[C@H](NC(C)=O)C(=O)N[C@@H](CC(C)(C)C)C(=O)N1CCC[C@H]1C(=O)N[C@@H](CCC(=O)O)C(=O)N[C@H](CCCCNC(=O)CCc1cn(CCOCCOCCOCCOCCOCCC(=O)N[C@H]3CSCCC(=O)N4CN5CN(C4)C(=O)CCSC[C@H](NC(=O)[C@@H](CC(=O)O)NC(=O)[C@H](Cc4cccc6ccccc46)NC(=O)[C@@H]4CCCN4C3=O)C(=O)N[C@@H](CCSC)C(=O)N[C@@H](CCCCNC(=N)N)C(=O)N[C@@H](CC(=O)O)C(=O)N[C@@H](Cc3c[nH]c4ccccc34)C(=O)N[C@@H](CO)C(=O)N[C@@H]([C@@H](C)O)C(=O)N3CCC[C@H]3C(=O)N3C[C@H](O)C[C@H]3C(=O)N[C@@H](Cc3c[nH]c4ccccc34)C(=O)N[C@H](C(N)=O)CSCCC5=O)nn1)C(=O)N1CCC[C@H]1C(=O)N[C@@H](Cc1ccc(O)cc1)C(=O)N2,fold change (FC),[8],8.3
same,Vd,[9],0.6 L/kg
same,Activity,PBMC [1],Dde
same,Activity,CT26 [10],Active
same,fold change (FC),[11],2
same,fold change (FC),[12],8.3
same,half-life,[13],55.8 min
same,half-life,[14],30 min
same,fold change (FC),[15],2
same,Activity,CT26 [16],Active
same,solubility thermodynamic,[17],29 mg/mL
same,clearance,[18],30 mL/min/kg
same,Activity,PBMC [6],Dde
CCCC[C@@H]1NC(=O)[C@H](Cc2ccc(O)cc2)NC(=O)[C@@H]2CCCN2C(=O)[C@H](CC(=O)O)NC(=O)[C@H](C)NC(=O)[C@H](Cc2ccccc2)NC(=O)[C@@H]2CSCCC(=O)N3CN(CN(C3)C(=O)CCSC[C@@H](C(=O)N[C@@H](CNC(=O)CCc3cn(CCOCCOCCOCCOCCOCCOCCOCCOCCOCCOCCNC(=O)N[C@H]4CSCCC(=O)N5CN6CN(C5)C(=O)CCSC[C@H](NC(=O)[C@@H](CC(=O)O)NC(=O)[C@H](Cc5cccc7ccccc57)NC(=O)[C@@H]5CCCN5C4=O)C(=O)N[C@@H](CCSC)C(=O)N[C@@H](CCCCNC(=N)N)C(=O)N[C@@H](CC(=O)O)C(=O)N[C@@H](Cc4c[nH]c5ccccc45)C(=O)N[C@@H](CO)C(=O)N[C@@H]([C@@H](C)O)C(=O)N4CCC[C@H]4C(=O)N4C[C@H](O)C[C@H]4C(=O)N[C@@H](Cc4c[nH]c5ccccc45)C(=O)N[C@H](C(N)=O)CSCCC6=O)nn3)C(N)=O)NC1=O)C(=O)CCSC[C@H](NC(=O)[C@H](C)NC(C)=O)C(=O)NC([C@@H](C)CC)C(=O)N[C@@H](CCC(=O)O)C(=O)N[C@@H](CCC(=O)O)C(=O)NCC(=O)N[C@@H](CCC(N)=O)C(=O)N[C@@H](Cc1ccc(O)cc1)C(=O)N2 (some centres not stated),Activity,[19],73 nM
